From ChEMBL document CHEMBL3992538, “Hybrids of thienopyrimidinones and thiouracils as anti-tubercular agents: SAR and docking studies” (Eur J Med Chem, 2017) come the findings set out here.

The test system of series [1] is Mycobacterium tuberculosis. Briefly: Antitubercular activity against dormant stage of Mycobacterium tuberculosis H37Ra ATCC 25177 infected in human THP1 cells after 12 days by nitrate reductase assay. The series is classed as functional. The settings on record: H37Ra ATCC 25177, 288 h. In a few lines:
(§1)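 Ex vivo test of H37Ra in THP-1 cells by nitrate reductase assay, absorbance read at 540 nm. Active stage incubated 8 days and dormant stage 12 days. H37Ra (ATCC 25177) grown in M. pheli medium to OD 1.0 and subcultured once from -70°C stock.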

Series [2] in a line: Selectivity index, ratio of GI50 for human A549 cells to MIC for dormant stage of Mycobacterium tuberculosis H37Ra ATCC 25177. The series is classed as toxicity. The settings on record: read-out: Selectivity Index. In a few lines: (§2)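 Selectivity index is the cytotoxic GI50 against the named human cell line divided by the antimycobacterial value. Activity counted as specific when SI >10.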

Series [3] is described as follows: Selectivity index, ratio of GI50 for human PANC1 cells to MIC for dormant stage of Mycobacterium tuberculosis H37Ra ATCC 25177. The series is classed as toxicity. To be noted: PANC-1 cells, read-out: Selectivity Index. In a few lines:
as §2

In series [4] the test system is Mycobacterium tuberculosis. As to the kind of experiment: Antitubercular activity against dormant stage of Mycobacterium tuberculosis H37Ra ATCC 25177 after 12 days by XTT reduction menadione assay. The class given is functional. The settings on record: H37Ra ATCC 25177, 288 h. In a few lines: (§3)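 M. tuberculosis H37Ra (ATCC 25177), grown to log phase (OD 1.0) in M. pheli medium from -70°C stock, subcultured once before inoculation. Incubation 8 days (active) or 12 days (dormant). XRMA read-out as absorbance at 470 nm.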

Series [5] is described as follows: Selectivity index, ratio of GI50 for human PANC1 cells to MIC for active stage of Mycobacterium tuberculosis H37Ra ATCC 25177. The class given is toxicity. The settings on record: PANC-1 cells, read-out: Selectivity Index. In a few lines:
as §2

The nature of series [6]: Cytotoxicity against human PANC1 cells assessed as growth inhibition by MTT assay. To be noted: PANC-1 cells. The class given is cell-based. In a few lines:
(§4)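 MTT assay in duplicate on THP-1 leukaemia, A549 lung adenocarcinoma, PANC-1 pancreatic adenocarcinoma and HeLa cervical carcinoma cells, all obtained from ECCC.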
(Tetrazolium assays rely on reduction of a dye to a coloured formazan, in cell work by metabolically active cells.)

Series [7] is described as follows: Cytotoxicity against human THP1 cells assessed as growth inhibition by MTT assay. The class given is cell-based. To be noted: THP-1 cells. In a few lines:
as §4

The nature of series [8]: Selectivity index, ratio of GI50 for human A549 cells to MIC for dormant stage of Mycobacterium tuberculosis H37Ra ATCC 25177 infected in human THP1 cells. The series is classed as toxicity, cell-based. To be noted: read-out: Selectivity Index. In a few lines:
as §2

A short description of series [9]: Cytotoxicity against human A549 cells assessed as growth inhibition by MTT assay. The series is classed as cell-based. In a few lines:
as §4

Series [10] can be described thus: Cytotoxicity against human HeLa cells assessed as growth inhibition by MTT assay. The class given is cell-based. In a few lines:
as §4

Series [11] can be described thus: Selectivity index, ratio of GI50 for human PANC1 cells to MIC for active stage of Mycobacterium tuberculosis H37Ra ATCC 25177 infected in human THP1 cells. The series is classed as toxicity, cell-based. The settings on record: PANC-1 cells, read-out: Selectivity Index. In a few lines: as §2
Series [12] in a line: Selectivity index, ratio of GI50 for human A549 cells to MIC for active stage of Mycobacterium tuberculosis H37Ra ATCC 25177 infected in human THP1 cells. The series is classed as toxicity, cell-based. To be noted: read-out: Selectivity Index. In a few lines: as §2
The subject of series [13] is Mycobacterium tuberculosis. As to the kind of experiment: Antitubercular activity against active stage of Mycobacterium tuberculosis H37Ra ATCC 25177 infected in human THP1 cells after 8 days by nitrate reductase assay. The series is classed as functional. The settings on record: H37Ra ATCC 25177, 192 h. In a few lines: as §1
The nature of series [14]: Selectivity index, ratio of GI50 for human HeLa cells to MIC for dormant stage of Mycobacterium tuberculosis H37Ra ATCC 25177 infected in human THP1 cells. The series is classed as toxicity, cell-based. To be noted: read-out: Selectivity Index. In a few lines:
as §2

Series [15] has as its system Mycobacterium tuberculosis. As to the kind of experiment: Antitubercular activity against active stage of Mycobacterium tuberculosis H37Ra ATCC 25177 after 8 days by XTT reduction menadione assay. The settings on record: H37Ra ATCC 25177, 192 h. The class given is functional. In a few lines:
as §3

Series [16] is described as follows: Selectivity index, ratio of GI50 for human HeLa cells to MIC for dormant stage of Mycobacterium tuberculosis H37Ra ATCC 25177. The class given is toxicity, cell-based. To be noted: read-out: Selectivity Index. In a few lines:
as §2

A short description of series [17]: Selectivity index, ratio of GI50 for human PANC1 cells to MIC for dormant stage of Mycobacterium tuberculosis H37Ra ATCC 25177 infected in human THP1 cells. To be noted: PANC-1 cells, read-out: Selectivity Index. The class given is toxicity, cell-based. In a few lines:
as §2

A short description of series [18]: Selectivity index, ratio of GI50 for human HeLa cells to MIC for active stage of Mycobacterium tuberculosis H37Ra ATCC 25177 infected in human THP1 cells. The class given is toxicity, cell-based. The settings on record: read-out: Selectivity Index. In a few lines: as §2
Series [19] can be described thus: Selectivity index, ratio of GI50 for human HeLa cells to MIC for active stage of Mycobacterium tuberculosis H37Ra ATCC 25177. The class given is toxicity, cell-based. To be noted: read-out: Selectivity Index. In a few lines: as §2
Series [20] in a line: Selectivity index, ratio of GI50 for human A549 cells to MIC for active stage of Mycobacterium tuberculosis H37Ra ATCC 25177. The series is classed as toxicity. The settings on record: read-out: Selectivity Index. In a few lines:
as §2

Converted amounts (≈) assume the structure as drawn.

Turning to `COc1cc(-c2nc(SCCCn3cnc4sc5c(c4c3=O)CCCC5)n(C)c(=O)c2C#N)cc(OC)c1OC`, the MIC (in general, the least concentration at which growth counts as inhibited) in series [1] came to 21.5 µg/mL (≈ 37.1 µM); in series [4] it was 26.1 µg/mL (≈ 45 µM); in series [13] it was 26.9 µg/mL (≈ 46.4 µM); in [15], 27.9 µg/mL (≈ 48.1 µM). Besides, the selectivity ratio in series [2] stood at 4; in series [3], 1; in series [5] it was 1; in [8], 4; in [11], 1; in [12] it was 4. Further, the selectivity ratio is 3 in series [14]; 3 in series [16]; 1 in series [17]; 3 in series [18]; 3 in series [19]; 3 in [20]. Moreover, the GI50 (in general, the concentration at which growth is held to half of that of the control) turned out to be 24.8 µg/mL (≈ 42.8 µM) in series [6], 89.7 µg/mL (≈ 155 µM) in series [7], 95.7 µg/mL (≈ 165 µM) in [9] and 70.7 µg/mL (≈ 122 µM) in [10].

Turning to `N#Cc1c(-c2ccc(O)cc2)[nH]c(=S)[nH]c1=O`, the MIC in [1], in [4], in series [13] and in series [15] was more than 30 µg/mL in each case. For the same compound, the selectivity ratio in series [2] is less than 3; in series [3] it was less than 3; in [5], 3; in [8] it was 3; in series [11], 3; in series [12] it was less than 3. In addition, the selectivity ratio in series [14] is less than 3; in series [16], 3; in series [17] it was less than 3; in series [18] it was 3; in series [19], 3; in series [20], 3. Further, the GI50 in series [6] was 89.1 µg/mL (≈ 363 µM); in series [7], 93 µg/mL (≈ 379 µM); in series [9], 87.4 µg/mL (≈ 356 µM); in series [10] it was 90.8 µg/mL (≈ 370 µM).

Take `CCCCCCCCn1c(SCCCn2cnc3sc4c(c3c2=O)CCCC4)nc(-c2cc(OC)c(OC)c(OC)c2)c(C#N)c1=O`: the MIC in series [1], in [4], in series [13] and in [15] was more than 30 µg/mL throughout. In addition, the selectivity ratio in series [2], in series [3], in series [5], in series [8], in series [11] and in series [12] was more than 3 each time. Further, the selectivity ratio in series [14], in [16], in [17], in [18], in series [19] and in series [20] was more than 3 in each case. The GI50 in series [6], in series [7], in [9] and in series [10] was more than 100 µg/mL throughout.

As to `COc1cc(-c2nc(SCCCn3cnc4sc5c(c4c3=O)CCCC5)n(S(=O)(=O)c3ccc(C)cc3)c(=O)c2C#N)cc(OC)c1OC`, the MIC in series [1], in series [4], in series [13] and in [15] was more than 30 µg/mL each time. Also, the selectivity ratio in [2], in series [3], in [5], in [8], in series [11] and in series [12] was more than 3 throughout. For the same compound, the selectivity ratio in [14] was less than 2; in series [16], 2; in series [17], more than 3; in series [18], 2; in [19] it was 2; in [20] it was more than 3. Also, the GI50 is more than 100 µg/mL in series [6], more than 100 µg/mL in series [7], more than 100 µg/mL in series [9] and 64.2 µg/mL (≈ 89.2 µM) in series [10].

On to `CCCCCCc1cc2c(=O)n(CCCSc3nc(-c4cc(OC)c(OC)c(OC)c4)c(C#N)c(=O)[nH]3)cnc2s1`, for which the MIC in [1] is 7.1 µg/mL (≈ 11.9 µM); in [4], 8.7 µg/mL (≈ 14.6 µM); in [13] it was more than 30 µg/mL; in series [15] it was more than 30 µg/mL. Further, the selectivity ratio is 10 in series [2]; 3 in series [3]; 1 in series [5]; 13 in series [8]; 1 in series [11]; less than 3 in [12]. In addition, the selectivity ratio is 9 in [14]; 8 in series [16]; 4 in series [17]; 2 in [18]; 2 in series [19]; 3 in series [20]. In addition, the GI50 was determined as 28.1 µg/mL (≈ 47.2 µM) in series [6], 54.3 µg/mL (≈ 91.1 µM) in series [7], 90.2 µg/mL (≈ 151 µM) in series [9] and 67 µg/mL (≈ 112 µM) in series [10].
